Laboratory results: PubChem BioAssay AID504538 (Southern Research Specialized Biocontainment Screening …, 2011)
Activity calls are given as the source filed them. How the calls were made is not given here.

Legend:
[1] = T7 lysis protection in EV36 bacteria – E. coli EV36, T7 phage, set 2, counter-screen for bacterial capsule biogenesis inhibitors, dose response (AID 504538); settings: E. coli EV36 T7 phage lysis, OD600 3 h; at 100 µM (top of the series)
Procedure, shortened: (§1)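 Assay system: Escherichia coli EV36, K1 and K-12 hybrid strain | Buffer or medium: LB broth, overnight culture diluted 1:100 | Incubation: 1.5 h at 37 °C, then 3 h phage | Detection: Optical density at 600 nm, 3 h after phage infection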

[2] = test system: E. coli EV36 T7 phage lysis, OD600 3 h; assay: as above
Procedure, shortened: as §1

With `N=C(N)SCCc1cccc(CCSC(=N)N)c1` the phage lysis inhibition [1] was 99.9% (inactive).

In the case of `O=C1c2c(O)ccc(O)c2C(=O)c2c(NCCNCCO)ccc(NCCNCCO)c21`, the phage lysis inhibition [1] is reported as 140% (inactive).

In the case of `NC(N)=N/N=C/c1ccc(OCc2ccccc2)cc1`, the IC50 [2] is reported as 45 µM (inactive).

With `CCN(CC)c1ccc2c(-c3ccc(S(=O)(=O)O)cc3S(=O)(=O)O)c3ccc(=[N+](CC)CC)cc-3oc2c1` the phage lysis inhibition [1] was 110% (inactive).

In the case of `COc1cc(/C=N/N=C(N)N)ccc1OCc1ccccc1Cl`, the IC50 [2] is reported as 44 µM (inactive).

In the case of `Cc1cccc(-c2cc(C(=O)O)c3ccccc3n2)c1`, the phage lysis inhibition [1] is reported as 102% (inactive).

For `O=C(Nc1cccc(C2=NCCN2)c1)Nc1cccc(C2=NCCN2)c1`, the phage lysis inhibition [1] was 88.6% (inactive).

For `COc1ccc(-c2cc(C(=O)O)c3ccccc3n2)cc1`, the phage lysis inhibition [1] was 102% (inactive).
